In the library only some 3% were active in any assay of this set; here they are far more common.
ABHD5 PLIN5 PPI: blocks binding of human ABHD5 to perilipin-5. Split G. princeps luciferase complementation, luminescence, 4 h. inhibition, % at 4 µM. actives 0.78% (n = 360,000);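 active means inhibition above the mean inhibition across every tested compound plus 3 SD, cut at about 22% in these data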
MC4R ag barr: agonists of human melanocortin 4 receptor (MC4R) beta-arrestin; P32245; U2OS MC4R beta-arrestin complementation, luminescence; percent of melanotan II response, DMSO zero; activation, % at 8.9 µM; actives 0.98% (n = 360,000); AID 540308;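 active means activation above a per-plate cutoff, the mean activation of sample wells on that plate plus 3 SD, cut at about 8% in these data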
Target sequence (P32245 whole entry, looked up): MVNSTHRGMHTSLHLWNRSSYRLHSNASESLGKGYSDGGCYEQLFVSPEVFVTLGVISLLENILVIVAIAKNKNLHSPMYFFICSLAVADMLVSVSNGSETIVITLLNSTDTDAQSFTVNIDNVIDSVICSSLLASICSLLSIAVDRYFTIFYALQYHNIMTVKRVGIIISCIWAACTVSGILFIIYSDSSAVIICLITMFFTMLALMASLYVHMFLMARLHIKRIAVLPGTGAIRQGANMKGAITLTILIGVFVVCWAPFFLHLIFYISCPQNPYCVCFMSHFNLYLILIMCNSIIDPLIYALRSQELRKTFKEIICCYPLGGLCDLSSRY
MC4R antag cAMP: human MC4R antagonism in cAMP assay; inhibition, % at 6.5 µM; MC4R-expressing cells, MTII-stimulated cAMP, LANCE TR-FRET; P32245; AID 540295; actives 0.48% (n = 360,000);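 active means inhibition above its plate's cutoff, the mean of tested wells on that plate plus 3 SD, cut at about 29% in these data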
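Assay system: U2OS-MC4R stable cell line; Also added: Melanotan II; Technique: Eu-cAMP/anti-cAMP TR-FRET, emission 671 nm; Times: 30-min compound, 1-h challenge, 1-h detection, room temperature.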
PfGluPho inh: PfG6PD (Plasmodium falciparum) enzyme inhibition; PfGluPho enzyme, NADPH resazurin-diaphorase fluorescence; inhibition, % at 20 µM; actives 0.78% (n = 350,000);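 active means inhibition reaching at least a set limit at 20 µM in the primary screen, cut at about 59% in these data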
B2AR ag: activates human beta-2 adrenergic receptor causing internalization. Am2.2-beta2AR cells, FAP receptor internalization, flow cytometry. response, % (test concentration not listed). actives 0.43% (n = 340,000). AID 504454;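 active means response above a set limit, near 3 SD of response in nonfluorescent compounds, cut at about 42% in these data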
Large screens that a line does not name were inactive.

Fc1ccc(NC(=S)Nc2nccs2)cc1	none
Cc1cc(C(=O)OCC(=O)Nc2nc(-c3ccccc3)cs2)c(C)o1	MC4R ag barr 8.5
Brc1ccc(-c2nc3ccc(Br)cn3c2Cc2ccccc2)cc1	none (no result: MC4R ag barr, MC4R antag cAMP, PfGluPho inh, B2AR ag)
Cn1c(=O)c2ccccc2n2c(CCl)nnc12	ABHD5 PLIN5 PPI 23
OC(c1ccccc1)c1nc(-c2cccc(C(F)(F)F)c2)cs1 (centres undefined)	MC4R ag barr 9.5 (no result: PfGluPho inh, B2AR ag)
Cn1cc(CNCc2cn(C)nc2-c2ccc(C3CCCCC3)cc2)cn1	ABHD5 PLIN5 PPI 22.2
O=C(O)c1cc(-c2ccc(Cl)c(Cl)c2)n(-c2ccc(F)cc2)n1	none
O=C(COc1ccc(S(=O)(=O)N2CCOCC2)cc1)NCCc1ccccc1	none
Cc1nc(-c2ccccc2)sc1C(=O)NS(=O)(=O)c1ccc(CN2CCN(c3ccccc3)CC2)cc1	none (no result: MC4R ag barr, MC4R antag cAMP, PfGluPho inh, B2AR ag)
CC(C)(C)C1CCc2sc(C(=O)NNC(=O)CCl)cc2C1 (centres undefined)	MC4R ag barr 19
CC(C)(C)c1ccc(CNC(=O)C2CCCN2C(=O)Nc2ccccc2)cc1 (centres undefined)	none
Cc1ccc(-c2noc(CCC(=O)Nc3cc(C)ccn3)n2)cc1	MC4R ag barr 9.2
Nc1c(C(=O)Nc2ccccc2)c2nc3ccccc3nc2n1-c1ccc(O)cc1	ABHD5 PLIN5 PPI 22.6
COc1cc(NC(=O)c2ccc3c(=O)n(Cc4ccco4)c(=S)[nH]c3c2)cc(OC)c1OC	ABHD5 PLIN5 PPI 22.5
C#CCOCCOCCOCCNc1nc(N2CCN(C(=O)CCCCCCCCCCNC(=O)[C@H]([C@@H](C)CC)n3cc(CCCCN=C(N)N)nn3)CC2)nc(N2CCN(C(=O)CCCCCCCCCCNC(=O)[C@H](CCCCN)n3cc(C)nn3)CC2)n1	PfGluPho inh 72 (no result: ABHD5 PLIN5 PPI, MC4R ag barr, MC4R antag cAMP, B2AR ag)
COc1cccc(CN(C)C(=O)Cn2cc(C)c(=O)[nH]c2=O)c1	none
Cc1ccc(C(=O)CN2/C(=C(\O)c3ccccc3)C(=O)c3ccccc3S2(=O)=O)c(C)c1	MC4R ag barr 12
COc1ccccc1NC(=O)C(C)OC(=O)CCCc1c[nH]c2ccccc12 (centres undefined)	none
Cc1ccccc1-n1c(=O)cc(N2CC(C)OC(C)C2)[nH]c1=O (centres undefined)	ABHD5 PLIN5 PPI 22.7
CCCCCOC(=O)Cn1c(=O)oc2ccccc21	none
Cc1oc2c(c1C(=O)NCc1cccnc1)C(=O)c1ccccc1C2=O	PfGluPho inh 103.4 (no result: ABHD5 PLIN5 PPI, MC4R ag barr, MC4R antag cAMP, B2AR ag)
CCOCCCNc1nc(C(F)(F)F)nc2c1nnn2Cc1ccccc1Cl	none
CC1(C(=O)NCCc2ccccc2)Cc2c(-c3ccccc3)ccnc2O1 (centres undefined)	none (no result: PfGluPho inh, B2AR ag)
O=c1c2cc(F)ccc2sn1-c1ccccc1	ABHD5 PLIN5 PPI 99, PfGluPho inh 114
Cc1c(Cl)cccc1S(=O)(=O)Nc1ccnn1C	none
O=C(C[C@H]1CC[C@@H](NC(=O)C2CC2)[C@@H](CO)O1)NCc1ccccc1Cl	none (no result: MC4R ag barr, MC4R antag cAMP, PfGluPho inh, B2AR ag)
Cc1cccc(OCCC(=O)Nc2ccc(F)c(Cl)c2)c1	MC4R ag barr 8.9
O=C(NCc1ccccc1Cl)c1ccc(-c2ccccc2)cc1	MC4R ag barr 9.3
CCCCNC(=O)CSc1nc2ccccc2c(=O)n1CC1COc2ccccc2O1 (centres undefined)	MC4R ag barr 9.4
CCOc1ccc2c(c1)C(C)=CC(C)(C)N2C(=O)Nc1ccccc1	PfGluPho inh 78
CCc1ccc(-c2nc(CN3CCC(C(=O)N4CCN(c5ccccc5)CC4)CC3)c(C)o2)cc1	MC4R ag barr 9.5
O=C(C[n+]1ccc(CCSc2ccc(F)cc2)cc1)c1ccccc1	PfGluPho inh 70.2
C#CCOCCOCCOCCNc1nc(N2CCN(C(=O)CCCCCCCCCCNC(=O)Cn3cc(CCCCCN)nn3)CC2)nc(N2CCN(C(=O)CCCCCCCCCCNC(=O)[C@@H](CCSC)n3cc(CCO)nn3)CC2)n1	ABHD5 PLIN5 PPI 57, B2AR ag 75
Cc1cc(C)cc(-n2c3nc4ccccc4nc3c3c(=O)n(Cc4ccco4)cnc32)c1	ABHD5 PLIN5 PPI 60
O=C(/C=C/c1ccco1)NCC1(c2ccccc2)CCCC1	none
CC(C)(C)CN1CCNC(=O)C1CC(=O)NCCc1ccccc1F (centres undefined)	none
COC(=O)c1nn(-c2cccc(C(F)(F)F)c2)ccc1=O	none
C#CCNC(=O)C[C@@H]1C[C@@]2(C(=O)OCC)CCC=C2N(Cc2ccc(Cl)cc2Cl)C1=O	none (no result: MC4R ag barr, MC4R antag cAMP, PfGluPho inh, B2AR ag)
COc1ccc(Cc2nnc(NC(=O)C3CCN(C(=O)c4ccco4)CC3)s2)cc1	none
O=C(CCl)Nc1ccccc1Sc1ccc(Cl)cc1	PfGluPho inh 87
Nc1cc2nsnc2cc1Br	PfGluPho inh 98.7
Cc1ccc(C)c(N2CCN(S(=O)(=O)c3ccc(-c4ccc(=O)[nH]n4)o3)CC2)c1	MC4R ag barr 11
COc1ccc([N+](=O)[O-])c(S(=O)(=O)c2ccc(Cl)cc2)n1	ABHD5 PLIN5 PPI 39
Cn1c(SCC(=O)N/N=C/C=C/c2ccccc2[N+](=O)[O-])nc2ccccc21	none
